# An excerpt weighted towards active compounds, which were near 3.4% of everything screened.
# Efa HMGR inh: inhibitors of E. faecalis class II HMGR, primary screen, biochemical, Enterococcus faecalis. purified E. faecalis HMGR, NADPH absorbance 340 nm kinetic. 0.41% of 190,000 active. HMG-CoA reductase (Enterococcus faecalis, mvaE). inhibition, % at 10 µM;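 active = inhibition above a set limit, the median over all tested compounds plus 3 SD, cut at about 9.5% in these data; inconclusive = no clear call, values can overlap the other calls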;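 also: enzyme runs in reverse so mevalonate oxidation gives rising NADPH absorbance; 0% = complete reaction with DMSO and 100% = background rate lacking mevalonate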
# Runt-SMMHC FRET: inhibitors of RUNX1 Runt–CBFb-SMMHC binding, primary screen, biochemical, FRET, Cerulean-Runt, Venus-CBFb-SMMHC, uHTS | Runt-related transcription factor 1 (Homo sapiens) + Core-binding factor subunit beta … | Cerulean-Runt/Venus-CBFb-SMMHC FRET ratio 530/480, 1 h | inhibition, % at 20 µM | 0.74% of 220,000 active | AID 1434, 2008;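 active = mean inhibition across duplicate retests at 20 µM reaching about 50%, limit read from the data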;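 also: 0% = DMSO wells and 100% = wells with excess untagged CBFb-SMMHC; inhibitors lower the FRET ratio by blocking Runt binding to CBFb-SMMHC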
# Target sequence (Q01196 whole entry, looked up): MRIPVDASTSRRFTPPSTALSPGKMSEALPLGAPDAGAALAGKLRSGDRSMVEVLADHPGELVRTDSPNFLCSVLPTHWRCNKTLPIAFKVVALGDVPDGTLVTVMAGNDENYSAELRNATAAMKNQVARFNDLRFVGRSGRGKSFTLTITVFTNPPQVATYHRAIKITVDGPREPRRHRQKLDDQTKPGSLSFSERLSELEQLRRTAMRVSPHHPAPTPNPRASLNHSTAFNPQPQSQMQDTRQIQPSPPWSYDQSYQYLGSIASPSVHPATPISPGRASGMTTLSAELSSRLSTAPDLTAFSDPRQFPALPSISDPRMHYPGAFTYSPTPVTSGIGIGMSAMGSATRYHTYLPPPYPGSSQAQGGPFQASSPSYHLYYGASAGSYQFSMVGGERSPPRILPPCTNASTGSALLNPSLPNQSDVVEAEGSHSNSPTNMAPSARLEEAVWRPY
# Target sequence (Q13951 whole entry, looked up): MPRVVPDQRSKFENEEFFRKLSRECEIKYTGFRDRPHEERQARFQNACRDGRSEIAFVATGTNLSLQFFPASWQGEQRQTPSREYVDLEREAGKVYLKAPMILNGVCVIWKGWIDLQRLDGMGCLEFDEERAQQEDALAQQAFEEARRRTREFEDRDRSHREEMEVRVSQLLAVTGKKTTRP
# RanGTP-Imp inh: inhibitors of RanGTP-importin-beta interaction, primary screen, biochemical, FRET, CFP-Ran, YFP-importin-beta, homogeneous; Ran GTPase (GTP-bound) - importin-beta complex; cell-free CFP-Ran/YFP-importin-beta FRET ratio; inhibition, % (no concentration beside the values); 1.1% of 300,000 active; AID 2216, 2009;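 active = more than half of the replicate wells show a fall in the fluorescence ratio signal beyond about 16%, limit read from the data, passing the limit was not always enough; inconclusive = exactly half of the replicate wells pass the set limit; inactive = fewer than half of replicates pass the limit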;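 also: 0% = DMSO wells and 100% = Ran loaded with GDP instead of GTP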
# Runt-CBFb FRET: inhibitors of RUNX1 Runt–CBFb binding, primary screen, biochemical, FRET, Cerulean-Runt, Venus-CBFb, uHTS | Runt-related transcription factor 1 (Homo sapiens) + Core-binding factor subunit beta … | Cerulean-Runt/Venus-CBFb FRET ratio 530/480, 1 h | inhibition, % at 20 µM | 0.46% of 220,000 active;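 active = inhibition over about 50% at 20 µM in the single-dose screen, limit read from the data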;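 also: 0% = DMSO wells and 100% = excess unlabeled CBFb competitor control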
#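 test system = Cerulean-Runt domain fusion protein, energy donor | probe or stimulus = Venus-CBFb binding partner, 100 nM | incubation = two 1 h room-temperature incubations shielded from light | detection = fluorescence energy transfer, 422 nm excitation, 530/480 nm emission | measure = loss of energy transfer signal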
# Wee1 degr inh: Wee1 degradation inhibitors, primary screen, cell-based, HeLa, Wee1K328M-luciferase, luminescence; Wee1-like protein kinase (Homo sapiens), P30291; HeLa Luc-Wee1K328M stability; 100% = proteasome inhibitor MG132 effect; reporter increase, % at 5 µM; 1.2% of 220,000 active; AID 1321, 2008;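 active = activation above the mean of all tested compounds plus 3 SD, set per screening run, cut at about 8.8% in these data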;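 also: cells exposed to compound for 20 h before luminescence read; 0% = DMSO alone and 100% = MG132 at 30 µM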
# PHOSPHO1 block: PubChem AID 1565 | recombinant PHOSPHO1, absorbance phosphatase assay | 1.1% of 290,000 active | inhibition, % at 13.3 µM | Phosphoethanolamine/phosphocholine phosphatase (Homo sapiens), Q8TCT1; in the data active = inhibition above about 60%
# Active calls of the source: *; ? = inconclusive; · = no result shown.
SMILES,Efa HMGR inh,Runt-SMMHC FRET,RanGTP-Imp inh,Runt-CBFb FRET,Wee1 degr inh,PHOSPHO1 block
CCCCn1c(=O)c2ccccc2c2ccccc2c1=O,31.6*,-1.0,·,-0.6,1.0,12.2
N#Cc1c(-c2cccnc2)c2c([nH]c1=S)CCCC2,-0.3,-1.9,0.5,2.1,-2.0,73.5*
Cc1ccc(C(=O)C[n+]2ccccc2C)cc1[N+](=O)[O-],·,·,-0.6,·,·,24.3
O=C(CSc1n[nH]c(=O)[nH]c1=O)N/N=C/C=C\c1ccccc1,-1.1,-6.5,-0.1,82.7*,-0.2,3.5
O=C(COC(=O)CCc1nc2ccccc2c(=O)[nH]1)NC1CCS(=O)(=O)C1 (centres undefined),3.5,1.0,1.6,-0.2,-1.2,9.5
CCCCN1C(N)=NC[C@H]1Cc1ccc(O)cc1,·,-0.6,-2.0,0.7,·,-26.3
CC(C(=O)O)N1C(=O)c2ccccc2C1=O (centres undefined),12.5*,1.0,10.7,2.6,3.7,2.4
CC(C)OC(=O)CC(=O)CSc1nc2c(cc1C#N)CCCCC2,0.3,70.7*,25.7*,35.2,-3.5,17.6
CCn1nc(NC(=O)c2cccs2)c2cc3ccccc3nc21,4.5,24.0,38.8*,13.8,0.7,34.9
c1cnc2nc(-c3ccc4c(c3)OCO4)cn2c1,-0.6,0.8,3.6,-1.4,-0.2,39.7
COc1ccc(C/C(C)=N/NC(=O)c2ccc(Cl)cc2)cc1,10.3*,-5.4,?,-0.4,-0.4,-13.7
Cc1nn(C)c(C)c1C1Nc2ccccc2C(=O)N1O (centres undefined),-2.7,-5.0,3.7,-1.9,2.9,11.1
CCc1c(O)c(-c2ccccc2)c(=O)n(-c2ccccn2)c1-c1ccccc1,·,-6.3,?,-1.8,-3.5,10.0
O=C(O)c1ccc(CN2C(=O)CSC2=S)cc1,-4.7,3.7,-4.1,10.4,0.8,71.1*
CCOC(=O)c1ccc(NC(=O)CC2S/C(=N/N=C/c3c[nH]c4ccccc34)NC2=O)cc1 (centres undefined),-1.3,5.1,-2.3,-1.0,4.5,6.3
CN1CCN(NC(=O)Nc2cc(Cl)cc(Cl)c2)CC1,·,·,2.6,·,·,11.1
COC(=O)c1c(NC(=O)C2=COCCO2)sc(C)c1C,·,·,4.6,·,·,·
O=C(Nc1cccc(S(=O)(=O)N2CCCC2)c1)c1cccnc1,·,·,2.4,·,·,-10.1
N#C/C(C(=O)Oc1ccccc1)=C1\C=Cc2ccccc2N1,3.9,17.7,54.5*,33.5,4.0,25.4
Cc1ccc(NC(=O)NC(=O)N(C(C)C)S(C)(=O)=O)nc1,0.2,-7.6,·,-0.5,8.7,4.1
NS(=O)(=O)c1ccc(Oc2ccc(S(N)(=O)=O)cc2)cc1,-3.3,-0.8,1.4,-1.5,0.3,61.5*
COc1ccc(C(=O)N2CCC(C(=O)Nc3ccccc3C)CC2)cc1OC,10.1*,1.2,-3.7,0.6,-0.8,40.8
CC1CN(C(=O)/C(=C/c2ccco2)NC(=O)c2ccccc2)CC(C)O1 (centres undefined),·,·,-3.7,·,·,46.2
O=C(Nc1cccnc1)c1ccc(S(=O)(=O)c2ccccc2)cc1,0.0,-1.5,-2.6,-6.1,-0.1,34.2
CCC1=NN(C(=O)Cc2ccc([N+](=O)[O-])cc2)C(O)(c2ccncc2)C1 (centres undefined),-9.5,-1.6,17.6*,-1.6,0.1,49.8
O=C(COC(=O)Cc1ccccc1[N+](=O)[O-])Nc1nnc(-c2ccccc2)o1,·,·,0.4,·,·,·
CCCN1CCN(C2CCCCC2NS(=O)(=O)c2ccccc2)CC1 (centres undefined),·,·,3.1,·,·,32.4
CCOc1c(C)cnc2c1c(=O)n(Cc1c(F)cccc1Cl)c(=O)n2C,·,·,1.1,·,·,18.4

# From PubChem
